Source: ChEMBL document CHEMBL2169774, “Stabilization and structural alteration of the G-quadruplex DNA made from the human telomeric repeat mediated by Tröger's base based novel benzimidazole derivatives” (J Med Chem, 2012)
The source made the active and inactive calls. The calls are words filed in the database; no cut-off is given here.

Legend:
[1] = target: Telomerase reverse transcriptase (Homo sapiens, UniProt O14746); experiment: Inhibition of telomerase extracted from human A549 cells by TRAP-LIG assay; type: cell-free
Procedure, shortened: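 Three-step TRAP-LIG assay with A549 protein extract (500 ng/sample) and TS primer in TRAP buffer (pH 8.3, 68 mM KCl), ligand at 5–60 μM. Elongation ran at 30 °C for 10 min. Ligand was then removed on a spin column. PCR with ACX primer ran 30 cycles. Products were resolved on 10% PAGE and read by phosphorimager. IC50 is the mean of three experiments.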

Nucleic Acid [2] = experiment: Binding affinity to human d[G3(T2AG3)3] G-quadruplex DNA assessed formation of G-quadruplex parallel strands in 100 mM KCl buffer by CD spectroscopy; type: nucleic-acid assay
Procedure, shortened: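 Hum21 (4 μM strand) was heated at 90 °C for 5 min together with ligand (40 μM), then cooled slowly in 100 mM KCl buffer (10 mM Tris-HCl, 0.1 mM EDTA, pH 7.4). CD spectra were recorded to assign parallel or antiparallel topology.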

Nucleic Acid [3] = experiment: Induction of topology changes in human d[G3(T2AG3)3] G-quadruplex DNA in 100 uM KCl buffer by EMSA method; type: nucleic-acid assay; settings: in the assay text read “100 mM KCl” for “100 uM KCl”
Procedure, shortened: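 5′-32P-labelled Hum21 G4DNA (5 μM) was used under two conditions. In one, it was preformed in 100 mM KCl and then given ligand (25 μM). In the other, it was folded with ligand (15–60 μM) by heating at 90 °C for 5 min and slow cooling in 100 mM KCl. Samples were run on native polyacrylamide gel with a dT20 mobility marker.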

NIH3T3 [4] = experiment: Cytotoxicity in mouse NIH/3T3 cells incubated for 6 to 48 hrs by MTT assay; type: cell-based
Procedure, shortened: (§1)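 HeLa, A549 or NIH3T3 cells (15.0 × 10³/well) were grown 24 h to 70% confluency. Ligand was applied at various concentrations in 0.2% FBS for 6 or 48 h at 37 °C. Medium was then replaced with DMEM/10% FBS and growth continued 42 h. MTT was added for 4 h and formazan dissolved in DMSO. Absorbance read at 595 nm, in triplicate, viability normalized to untreated cells.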

Nucleic Acid [5] = experiment: Binding affinity to human d[G3(T2AG3)3] G-quadruplex DNA assessed as change in structure in CD spectral profile in LiCl+ Na+ buffer by CD spectroscopy; type: nucleic-acid assay
Procedure, shortened: (§2)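 CD titration of preformed Hum21 G4DNA (4 μM) in 100 mM LiCl, 10 mM sodium cacodylate, 0.1 mM EDTA, pH 7.4. Ligand was added stepwise from 0 to 160 μM in 20 μM steps. Peaks at 250 and 295 nm and the induced CD band were monitored.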

Nucleic Acid [6] = experiment: Binding affinity to human d[G3(T2AG3)3] G-quadruplex DNA assessed as change in melting temperature at 20 uM in KCl buffer; type: nucleic-acid assay
Procedure, shortened: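 CD melting of preformed Hum21 G4DNA (2 μM) in 10 mM Tris-HCl, 100 mM KCl, 0.1 mM EDTA, read at 292 nm. Ligand added at r = 10. ΔTm is bound minus free Tm, average of two runs.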

A549 [7] = experiment: Cytotoxicity in human A549 cells incubated for 6 to 48 hrs by MTT assay; type: functional, cell-based; procedure, shortened: as §1
Nucleic Acid [8] = experiment: Binding affinity to human d[G3(T2AG3)3] G-quadruplex DNA assessed as change in structure in CD spectral profile in 100 mM KCl buffer by CD spectroscopy; type: nucleic-acid assay
Procedure, shortened: (§3)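 CD spectral titration of preformed Hum21 G4DNA (4 μM) in 10 mM Tris-HCl, 100 mM KCl, 0.1 mM EDTA, pH 7.4. Ligand was added at 0–160 μM in 20 μM increments. The induced CD band was followed.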

Nucleic Acid [9] = experiment: Binding affinity to human d[G3(T2AG3)3] G-quadruplex DNA in LiCl+ Na+ buffer by CD spectroscopy; type: nucleic-acid assay; procedure, shortened: as §2
Nucleic Acid [10] = experiment: Binding affinity to human d[G3(T2AG3)3] G-quadruplex DNA assessed as change in melting temperature at 20 uM in KCl buffer using compound which is heated to 90 degC for 5 mins followed by slow cooling; type: nucleic-acid assay
Procedure, shortened: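 Hum21 (2 μM) was folded in KCl buffer (10 mM Tris-HCl, 100 mM KCl, 0.1 mM EDTA) with ligand present at r = 10, by heating to 90 °C for 5 min and cooling slowly. CD melting was read at 266 nm. ΔTm is taken against free G4DNA, mean of two experiments.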

Nucleic Acid [11] = experiment: Ratio of Kapp for human d[G3(T2AG3)3] G-quadruplex DNA to Kapp for calf thymus duplex DNA; type: nucleic-acid assay
Procedure, shortened: (§4)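 UV–vis absorption titration of ligand with preformed Hum21 G4DNA, or with calf thymus duplex DNA. Hypochromicity data were converted to Scatchard plots, and the apparent association constant was obtained by linear fitting.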

HeLa [12] = experiment: Cytotoxicity in human HeLa cells at 4 uM up to 15 days by […]; type: functional
Procedure, shortened: (§5)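 Long-term proliferation: HeLa, A549 or NIH3T3 cells were seeded at 5.0 × 10⁴/well. They were exposed to 4 μM ligand, or 0.1% DMSO as vehicle, every 5 days. Cells were counted and reseeded at half the population over 15 days, and population versus time was plotted.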

A549 [13] = experiment: Cytotoxicity in human A549 cells at 4 uM up to 15 days […]; type: functional; procedure, shortened: as §5
Nucleic Acid [14] = experiment: Binding affinity to human d[G3(T2AG3)3] G-quadruplex DNA in 100 mM KCl buffer by CD spectroscopy; type: nucleic-acid assay; procedure, shortened: as §3
Nucleic Acid [15] = experiment: Binding affinity to human d[G3(T2AG3)3] G-quadruplex DNA assessed as change in melting temperature at 10 uM in LiCl-Na buffer; type: nucleic-acid assay
Procedure, shortened: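 CD melting of Hum21 G4DNA (4 μM strand) preformed by heating at 90 °C for 5 min then slow cooling over 24 h in 100 mM LiCl, 10 mM sodium cacodylate, 0.1 mM EDTA, pH 7.4. Ligand added at [ligand]/[DNA] r = 5. Melting followed at 295 nm. ΔTm is ligand-bound minus free Tm, average of two runs.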

HeLa [16] = experiment: Cytotoxicity in human HeLa cells incubated for 6 to 48 hrs by MTT assay; type: functional, cell-based; procedure, shortened: as §1
NIH3T3 [17] = experiment: Cytotoxicity in mouse NIH/3T3 cells at 4 uM up to 15 days […]; type: cell-based; settings: nih3t3, 360 h; procedure, shortened: as §5
HEK293 = experiment: Cytotoxicity in HEK293 cells incubated for 6 to 48 hrs by MTT assay; type: cell-based; settings: human
Procedure, shortened: (§6)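 HEK293 and HEK293T cells were seeded at 8.0 × 10³/well and run as in the short-term MTT protocol: treatment in 0.2% FBS, then medium change and 595 nm formazan read-out. Figure data reflect 48 h exposure, six replicates per point.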

Nucleic Acid [18] = experiment: Binding affinity to human d[G3(T2AG3)3] G-quadruplex DNA by UV-vis titration based assay; type: nucleic-acid assay; procedure, shortened: as §4
HEK-293T = experiment: Cytotoxicity in transformed HEK293T cells incubated for 6 to 48 hrs by MTT assay; type: functional, cell-based; settings: Homo sapiens; procedure, shortened: as §6
Nucleic Acid [19] = experiment: Binding affinity to human d[G3(T2AG3)3] G-quadruplex DNA assessed as change in melting temperature at 20 uM in NaCl buffer; type: nucleic-acid assay
Procedure, shortened: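 CD melting at 295 nm of Hum21 G4DNA (2 μM strand) preformed in 10 mM Tris-HCl, 100 mM NaCl, 0.1 mM EDTA. Ligand at r = 10. ΔTm is complexed minus free Tm, mean of two experiments.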

Nucleic Acid [20] = experiment: Binding affinity to human d[G3(T2AG3)3] G-quadruplex DNA assessed as change in structure in CD spectral profile in LiCl buffer by CD spectroscopy; type: nucleic-acid assay
Procedure, shortened: (§7)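 Hum21 G4DNA (4 μM strand) was preformed in 10 mM Tris-HCl with 100 mM LiCl and 0.1 mM EDTA, pH 7.4. It was then titrated with ligand and CD spectra were recorded.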

Nucleic Acid [21] = experiment: Binding affinity to human d[G3(T2AG3)3] G-quadruplex DNA in LiCl buffer by CD spectroscopy; type: nucleic-acid assay; procedure, shortened: as §7

Sequence of Telomerase reverse transcriptase (O14746 whole entry): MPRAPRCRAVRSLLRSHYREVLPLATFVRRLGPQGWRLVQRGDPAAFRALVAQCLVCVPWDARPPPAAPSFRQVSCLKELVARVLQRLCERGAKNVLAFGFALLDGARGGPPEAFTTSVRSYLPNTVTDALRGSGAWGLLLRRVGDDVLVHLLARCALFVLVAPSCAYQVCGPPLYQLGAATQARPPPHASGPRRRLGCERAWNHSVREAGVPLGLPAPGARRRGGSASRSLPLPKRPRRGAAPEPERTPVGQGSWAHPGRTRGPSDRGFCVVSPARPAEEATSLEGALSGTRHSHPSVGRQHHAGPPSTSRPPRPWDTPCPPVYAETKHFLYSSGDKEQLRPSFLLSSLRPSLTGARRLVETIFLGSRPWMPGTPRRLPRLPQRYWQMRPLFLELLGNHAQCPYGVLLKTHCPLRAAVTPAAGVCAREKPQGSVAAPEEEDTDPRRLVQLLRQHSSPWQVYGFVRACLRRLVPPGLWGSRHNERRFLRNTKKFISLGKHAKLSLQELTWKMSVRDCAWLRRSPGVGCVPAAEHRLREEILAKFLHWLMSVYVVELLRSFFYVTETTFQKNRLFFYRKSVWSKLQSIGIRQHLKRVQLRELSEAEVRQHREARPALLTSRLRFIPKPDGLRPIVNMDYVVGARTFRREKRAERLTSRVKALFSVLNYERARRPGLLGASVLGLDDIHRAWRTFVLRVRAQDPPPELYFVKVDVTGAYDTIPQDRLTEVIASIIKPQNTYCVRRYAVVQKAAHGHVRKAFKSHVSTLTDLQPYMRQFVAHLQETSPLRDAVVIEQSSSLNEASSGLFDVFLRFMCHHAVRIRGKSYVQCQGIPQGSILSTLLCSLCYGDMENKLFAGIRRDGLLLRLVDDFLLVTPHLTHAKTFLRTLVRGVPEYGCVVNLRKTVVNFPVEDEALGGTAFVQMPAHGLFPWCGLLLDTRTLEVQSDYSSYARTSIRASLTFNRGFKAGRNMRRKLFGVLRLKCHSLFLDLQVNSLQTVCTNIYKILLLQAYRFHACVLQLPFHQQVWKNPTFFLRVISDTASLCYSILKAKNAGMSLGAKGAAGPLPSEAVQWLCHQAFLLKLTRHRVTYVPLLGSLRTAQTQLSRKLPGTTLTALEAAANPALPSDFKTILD

| IC50 [1] | Activity (Nucleic Acid [2]) | Activity (Nucleic Acid [3]) | Activity (Nucleic Acid [5]) | ΔTm (Nucleic Acid [6]) | Activity (Nucleic Acid [8]) | Activity (Nucleic Acid [9]) | ΔTm (Nucleic Acid [10]) | Ratio (Nucleic Acid [11]) | Activity (Nucleic Acid [14]) | ΔTm (Nucleic Acid [15]) | Kapp (Nucleic Acid [18]) | SMILES | Activity (NIH3T3 [4]) | Activity (A549 [7]) | Activity (HeLa [12]) | Activity (A549 [13]) | Activity (HeLa [16]) | Activity (NIH3T3 [17]) | Activity (HEK293) | Activity (HEK-293T) | other results |
| --- | --- | --- | --- | --- | --- | --- | --- | --- | --- | --- | --- | --- | --- | --- | --- | --- | --- | --- | --- | --- | --- |
| 14.5 µM | Active | Active | inactive | 10 °C | inactive | Active | 17 °C | 100 | Active | 9.5 °C | 4.2 ×10⁵ /M | OCCN1CCN(c2ccc3nc(-c4ccc5c(c4)CN4CN5Cc5cc(-c6nc7ccc(N8CCN(CCO)CC8)cc7[nH]6)ccc54)[nH]c3c2)CC1 | Toxic | Active | Active | Active | Active | Toxic | Toxic | Active | Activity (A549 [13]; record 2): 100%; ΔTm (Nucleic Acid [19]): 11 °C; Activity (Nucleic Acid [20]): inactive; Activity (Nucleic Acid [21]): Active |
| 34.7 µM | Active | inactive | inactive | 8 °C | inactive | Active | 15 °C | 100 | Active | 9.3 °C | 1.4 ×10⁵ /M | CN1CCN(c2ccc3nc(-c4ccc5c(c4)CN4CN5Cc5cc(-c6nc7ccc(N8CCN(C)CC8)cc7[nH]6)ccc54)[nH]c3c2)CC1 | Toxic | Active | 100% | 100% | Active | Toxic | Toxic | Active | ΔTm (Nucleic Acid [19]): 9 °C; Activity (Nucleic Acid [20]): inactive; Activity (Nucleic Acid [21]): Active |
